Laboratory results published in the EternaBench riboswitch data.

Tested on: MS2 coat protein
Experiment: apparent Kd, MS2 coat protein; higher = weaker binding; RNA-MaP array; FMN 200 µM where present
In short: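 The apparent Kd is reported as the median of filtered per-cluster binding-curve fits. To get these curves, designs transcribed by stalled E. coli RNA polymerase on Illumina sequencing-chip clusters were titrated with SNAP-549-labelled MS2 coat protein from 0.7 or 1.5 nM, doubling to 3 µM. Titrations were run without and then with constant ligand in 100 mM Tris-HCl pH 7.5, 80 mM KCl, 4 mM MgCl2, BSA, DTT, yeast tRNA and Tween-20, and green signal was normalised to red-channel RNA signal and control-cluster median Fmax.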

[1] = designed as: ON switch for flavin mononucleotide, no ligand
[2] = ligand present: flavin mononucleotide, designed as: ON switch for flavin mononucleotide
[3] = designed as: OFF switch for flavin mononucleotide, no ligand
[4] = ligand present: flavin mononucleotide, designed as: OFF switch for flavin mononucleotide

GGGUACAUCGGAGGAUAUCAGGUAAAUACAUGAGGAUCACCCAUGUCGAUGGAGACAUCGGAGAUUGAGAAGGCCGAUGUACCG
apparent Kd [1]: 0.0076 µM | apparent Kd [2]: 0.00513 µM

GGGUACAUCGGAGGAUAUCAUGUAAAUACAUGAGGAUCACCCAUGUAGAUGGAGACAUCGGAGAUUGAGAAGGCCGAUGUACCG
apparent Kd [1]: 0.00769 µM | apparent Kd [2]: 0.00584 µM

GGGUACAUCGGAGGAUAUCAUGUAAAUACAUGAGGAUCACCCAUGUCCAUGGAGACAUCGGAGAUUGAGAAGGCCGAUGUACCG
apparent Kd [1]: 0.171 µM | apparent Kd [2]: 0.203 µM

GGGUACAUCGGAGGAUAUCAUGUAAAUACAUGAGGAUCACCCAUGUCGAUGGAGACAUCGGAGAUUGAGAAGGCCUAUGUACCG
apparent Kd [1]: 0.194 µM | apparent Kd [2]: 0.00934 µM

GGGUACAUCGGAGGAUAUCAUGUAAAUACAUGAGGAUCACCCAUGUCGAUGGAGACAUCGGAGAUUGAGAAGGCUGAUGUACCG
apparent Kd [1]: 0.188 µM | apparent Kd [2]: 0.00918 µM

GGGUACAUCGGAGGAUAUCAUGUAGAUACAUGAGGAUCACCCAUGUCGAUGGAGACAUCGGAGAUUGAGAAGGCCGAUGUACCG
apparent Kd [1]: 0.272 µM | apparent Kd [2]: 0.0101 µM

GGGUACAUCGGAGGAUAUCUUGUAAAUACAUGAGGAUCACCCAUGUCGAUGGAGACAUCGGAGAUUGAGAAGGCCGAUGUACCG
apparent Kd [1]: 0.00803 µM | apparent Kd [2]: 0.00536 µM

GGGUGACAUGAGGAUCACCCAUGUCAGGAUAUCUAGGGCAGAUGCUGGGAGCGUUCGCAGAGAAGGGACCAGAU
apparent Kd [3]: 0.0523 µM | apparent Kd [4]: 0.0461 µM

GGGUGACAUGAGGAUCACCCAUGUCAGGAUAUGGGUUUGGGCCCGAAAGGGCCCGGGCCCAGAAGGGACUGCCC
apparent Kd [3]: 0.0509 µM | apparent Kd [4]: 0.0964 µM

GGGUGAUCUUUAGGAUAUCCCGCGCCAAAGUGCGUUUAUACUACAUGAGGAUCACCCAUGUAACGGGAGAAGGGAGGAAGCCCG
apparent Kd [1]: 0.0817 µM | apparent Kd [2]: 0.029 µM

GGGUGGCGUAUAGGAUAUAUGGUACAUGAGGAUCACCCAUGUACAUAUGAUGUUCAUGUUUGUGUAUAGAAGGAUACGUCGCUA
apparent Kd [1]: 0.00979 µM | apparent Kd [2]: 0.00981 µM

GGGUUCAUGUAAGGAUAUGUAUUGUUAAUCGGAGCAGAAGGUACAUGAGGAUCACCCAUGUCAACCUAGAGCAAGGCUUCUUAG
apparent Kd [3]: 0.0197 µM | apparent Kd [4]: 0.058 µM

GGGUUCAUGUAAGGAUAUGUAUUGUUAAUCGGAGCAGAAGGUACAUGAGGAUCACCCAUGUCAACCUAGAGCAGGGCUUUUUAG
apparent Kd [3]: 0.027 µM | apparent Kd [4]: 0.11 µM

GGUACCAUCACAGGAUAUGCUUUCCAUUGGGAAGCAGAAGGGUGUAACAUGAGGAUCACCCAUGUGGUGCCAGGGCGUGAGCCU
apparent Kd [1]: 0.217 µM | apparent Kd [2]: 0.0152 µM

GGUACCAUCGCAGGAUAUGCUAUCCUUUGGGUAGCAGAAGGGUGAUAACAUGAGGAUCACCCAUGUGGUACCGGGCGUGAGCCC
apparent Kd [1]: 0.0971 µM | apparent Kd [2]: 1.21 µM

GGUACCAUCGCAGGAUAUGGUAUCCUUUGGGUACCAGAAGGGUGAUAACAUGAGGAUCACCCAUGUGGUACCGGGCGUGAGCCC
apparent Kd [1]: 0.029 µM | apparent Kd [2]: 0.97 µM

GGUACUCAAAGAGUACCAAUUCGAACAUGAGGAUCACCCAUGUAGGAUAUGCUACUCAAAGAGUAGCAGAAGGACAUGUGCCUA
apparent Kd [3]: 0.0156 µM | apparent Kd [4]: 0.0736 µM

GGUACUCAAAGAGUACGGAGUCGAACAUGAGGAUCACCCAUGUAGGAUAUGCAAAGCUAGAAGUAGCAGAAGGACAUGUGCAGC
apparent Kd [3]: 0.015 µM | apparent Kd [4]: 0.0171 µM

GGUACUCAAAGAGUAUCAAUACGAACAUGAGGAUCACCCAUGUAGGAUAUGCUACUCAAAGAGUAGCAGAAGGACAUGUGCCUA
apparent Kd [3]: 0.0162 µM | apparent Kd [4]: 0.0913 µM

GGUACUCAGAGAGUACCAAUACGAACAUGAGGAUCACCCAUGUAGGAUAUGCUACUCAAAGAGUAGCAGAAGGACAUGUGCCUA
apparent Kd [3]: 0.0149 µM | apparent Kd [4]: 0.101 µM

GGUAGACAAAGUCUACCAUUACGAACAUGAGGAUCACCCAUGUAGGAUAUGCUACUCAAAGAGUAGCAGAAGGACAUGUGUCUU
apparent Kd [3]: 0.0298 µM | apparent Kd [4]: 0.143 µM

GGUAGCUUCACAGGAUAUGCUAUCCUUUGGGUAGCAGAAGGGUGAUACAUGAGGAUCACCCAUGUGCUGCCAGGGCGUGAGCCC
apparent Kd [1]: 0.286 µM | apparent Kd [2]: 0.5 µM

GGUCAUCAAGUCAGGAUAUCGUCUGGUCGAUCAGGCGAGAAGGGACAUGAGGAUCACCCAUGUCGACUCAUCAG
apparent Kd [3]: 0.0287 µM | apparent Kd [4]: 0.127 µM

GGUCCACAUGAGGAUCACCCAUGUUAGGAUAUCUCCCGCCUCCUCACUAGAGGCGGACAGAGAAGGAACAUCAA
apparent Kd [3]: 0.026 µM | apparent Kd [4]: 0.078 µM

GGUCCAUCAUGAGGAUAUGGCACCUUAUUGGUGCCAGAAGGCAUGUCUUUAGACAUGAGGAUCACCCAUGUAAAUAAUUGGACC
apparent Kd [1]: 1.03 µM | apparent Kd [2]: 0.0925 µM

GGUCCAUCUGUUAGGAUAUGCUUUGGGCUUCCGCAGUAGAAGGAACAUGAGGAUCACCCAUGUCCGAUGCCGUC
apparent Kd [3]: 0.0251 µM | apparent Kd [4]: 0.0303 µM

GGUCGUCACAUCUACAUGAGGAUCACCCAUGUCAAAAGACAUGAGGAUAUGCUACCUAAUUGGUAGCAGAAGGCAUGGACGACC
apparent Kd [1]: 1.29 µM | apparent Kd [2]: 0.072 µM

GGUCGUCACAUUAACAUGAGGAUCACCCAUGUAUAAAGACAUGAGGAUAUGCAUCCUAAUUGGAUGCAGAAGGCAUGGACGACC
apparent Kd [1]: 0.0097 µM | apparent Kd [2]: 0.00613 µM

GGUCGUUGAGGAUAUACGAACAUGUCGCCAGAUGUCAUGGUACAUGAGGAUCACCCAUGUAGAAGGUGGUGGUC
apparent Kd [3]: 0.075 µM | apparent Kd [4]: 0.0257 µM

GGUCUGCGAGGAUAUACAUGAGGAUCACCCAUGUGCGAGAUACUAGUGAGGUCGAUUGGUAGAAGGCGCGGACA
apparent Kd [3]: 0.105 µM | apparent Kd [4]: 0.0666 µM

GGUGCAUAUGAGAAGGCGAUCAUGAAACAUGAUCGAGGAUAUCAUGUAAACAUGAGGAUCACCCAUGUAUGGGAAAAGUGCACC
apparent Kd [1]: 0.0648 µM | apparent Kd [2]: 0.00854 µM

GGUGCCAUGUAGAAGGCAGAUCUGAUUCAGAUCUGAGGAUAUACAUGAGGAUCACCCAUGUAAAGGCACCUCACGAGAGUGCAA
apparent Kd [3]: 0.0105 µM | apparent Kd [4]: 0.0346 µM

GGUGCGUAUGUGAGGAUAUGCUGGUCCUUGGAUCGGCAGAAGGUACAUGAGGAUCACCCAUGUGGUGUCGUUCU
apparent Kd [3]: 0.382 µM | apparent Kd [4]: 0.251 µM

GGUGCGUGUGUGAGGAUAUGCUGGUCCUUGGAUCAGCAGAAGGCACAUGAGGAUCACCCAUGUGGUGUCGUACC
apparent Kd [3]: 0.49 µM | apparent Kd [4]: 0.0248 µM

GGUGCUAUGUAGAAGGCAGAUCUGAUUCAGAUCUGAGGAUAUACAUGAGGAUCACCCAUGUUAUGCACCAGCACGAGAGUGCAU
apparent Kd [3]: 0.0135 µM | apparent Kd [4]: 0.0351 µM

GGUGUGUUAGGAUAUCGCGGCGGCGGCGUUUGUUGUUGUUGUGAGAAGGGACAUGAGGAUCACCCAUGUGCGCC
apparent Kd [3]: 0.0244 µM | apparent Kd [4]: 0.0272 µM

GGUUAAUAUCGAGGAUAUGUCUAGACACAUGAGGAUCACCCAUGUAUGUGUAUAGAAGGCGAUAUUAACAGCAUGUUACAUGCA
apparent Kd [1]: 0.0433 µM | apparent Kd [2]: 0.0164 µM

GGUUAUUGCAAGGAUAUGCUUAUUUGAGAAAUUGCAGAAGGUGCAACAUGAGGAUCACCCAUGUUGGAUGGGUU
apparent Kd [3]: 0.0652 µM | apparent Kd [4]: 0.278 µM

GGUUCUCAAAGAGAACCAUAACGAACAUGAGGAUCACCCAUGUAGGAUAUGCUACUCAAAGAGUAGCAGAAGGACAUGUGCCUU
apparent Kd [3]: 0.0306 µM | apparent Kd [4]: 0.265 µM

GGUUGACAAAGUCAACCAAAUCGAACAUGAGGAUCACCCAUGUAGGAUAUGCUACUCAAAGAGUAGCAGAAGGACAUGUGCUUU
apparent Kd [3]: 0.0407 µM | apparent Kd [4]: 0.227 µM

GGUUGACAAAGUCAACCAUUACGAACAUGAGGAUCACCCAUGUAGGAUAUGCUACUCAAAGAGUAGCAGAAGGACAUGUGUCUU
apparent Kd [3]: 0.0301 µM | apparent Kd [4]: 0.147 µM

GGUUGGCGAGGAUAUACAUGAGGAUCACCCAUGUGGUCCUGUGGCUGAAAAAACCUUUGUAGAAGGCGCGGGUC
apparent Kd [3]: 0.197 µM | apparent Kd [4]: 0.262 µM

GGUUGUCAUCGUCGUCCUUUCGGUACAUGAGGAUCACCCAUGUAGGAUAUGCUGCAUUCGAUGUGGCAGAAGGGCAUGUGUGUU
apparent Kd [3]: 0.0255 µM | apparent Kd [4]: 0.0715 µM

GUAAAGUGAGGAUAUGGUAAAUUAAUUAUUUAUUAAUUAAUCCAGAAGGCACAUGAGGAUCACCCAUGUAAAUG
apparent Kd [3]: 0.0312 µM | apparent Kd [4]: 0.0561 µM

GUAAGCGUAGGAUAUACAUGAGGAUCACCCAUGUCAGUUUUGCACUCUCGGGUGUGCUGUAGAAGGGCGUUACU
apparent Kd [3]: 0.172 µM | apparent Kd [4]: 0.208 µM

GUACAUGAGGAUCACCCAUGUAAAUGGGUAAAUAUAGAACGUAGAAGGAUGUAUUUACACAUGACAUAGGAUAUACUAUAUAGU
apparent Kd [3]: 0.0938 µM | apparent Kd [4]: 0.0739 µM

GUACGGAGGGAGAAGGGCUAGAAGGUCCAGCUUAUGUGUGUUGCAACAUGAGGAUCACCCAUGUAGCAGGAUAUCCCUUGUACA
apparent Kd [3]: 0.0125 µM | apparent Kd [4]: 0.0369 µM

GUACGUGGACAGAAGGCGACAUGAGGAUCACCCAUGUUGGCUCGGGUACGAGCAAUCCGCGUGAUUGAGGAUAUGUCUGCGGGC
apparent Kd [3]: 0.00625 µM | apparent Kd [4]: 0.00993 µM

GUACGUGGACAGAAGGUGACAUGAGGAUCACCCAUGUUAGUUCGGGUACGAGCGAUCCGCGUGAUUGAGGAUAUGUCUGCGGGC
apparent Kd [3]: 0.0691 µM | apparent Kd [4]: 0.175 µM

GUACUACAUGAGGAUCACCCAUGUCAGGAUAUGUGAAUUUCAUCAAAAGAUGAAAUUUGCAGAAGGGACAGUAC
apparent Kd [3]: 0.0253 µM | apparent Kd [4]: 0.0339 µM

GUACUACAUGAGGAUCACCCAUGUGAGGAUAUGCGAAUUUCAUCAAAAGAUGAAAUUUGCAGAAGGCACUGUAC
apparent Kd [3]: 0.0467 µM | apparent Kd [4]: 0.034 µM

GUACUGAAGCUUUGCUUUAGUCGUACAUGAGGAUCACCCAUGUAGGAUAUGGUAGGCUUUGCUUACUAGAAGGAUAGAGUGAUU
apparent Kd [4]: 0.0398 µM

GUACUGUAGUGAGGAUAUACGAGAACGAUAGUUCGGCGAUCCAUUUAUACAUGAGGAUCACCCAUGUAGAAGGCACUUCAGUAC
apparent Kd [3]: 0.00626 µM | apparent Kd [4]: 0.0725 µM

GUACUGUAGUGAGGAUAUACGAGAUCGAUAGAUCGGCGAUCCAAUAAUACAUGAGGAUCACCCAUGUAGAAGGCACUUCAGUAC
apparent Kd [3]: 0.00707 µM | apparent Kd [4]: 0.099 µM

GUAGAGUAAGGAUAUGUUGAAUAGGAUAGAAUGGUUAGAAAGCAGAAGGUACAUGAGGAUCACCCAUGUAAUGU
apparent Kd [3]: 0.0226 µM | apparent Kd [4]: 0.021 µM
